Several values for one entry are separate records, joined by “and”; a condition that tells them apart may be missing. Equal entries are not always repeated.
Legend:
[1] = cited from earlier work
[2] = Population PK model of peficitinib in RA patients; type: in vivo, human
In short: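 RA patients' plasma levels measured by validated LC–MS/MS (LLOQ 0.25 ng/mL) from trough and post-dose samples. BLQ values, samples >48 h after dosing (or <19 h in RAJ1), and outliers (>mean+3×SD of log trough per arm) were excluded. NONMEM, FOCE with interaction, healthy-volunteer model as prior (NWPRI penalty). 2-compartment model, exponential IIV, proportional residual. Stepwise covariate selection, power function centred on mean. 1000 bootstrap runs.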

[3] = Prior population PK model of peficitinib in healthy volunteers; type: in vivo; conditions: human, plasma, oral, 150 mg
In short: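 Healthy-volunteer plasma levels from five clinical pharmacology studies, excluding renal/hepatic-impairment subjects. Validated LC–MS/MS (LLOQ 0.25 ng/mL), BLQ values unused. NONMEM, FOCE with interaction. 2-compartment model, five absorption schemes compared, exponential IIV, proportional residual. Covariates tested on CL: age, weight, MDRD eGFR, liver enzymes, bilirubin. Selection stepwise (forward .01, backward .001). Assessed by goodness-of-fit plots and visual predictive check.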

[4] = RA patient model, 1000 bootstrap runs
[5] = RA patient model, √(exp(ω^2)-1) × 100

NC(=O)c1cnc2[nH]ccc2c1N[C@@H]1[C@@H]2CC3C[C@H]1C[C@@](O)(C3)C2 [peficitinib]
Exposure in healthy Japanese compared with Caucasian [1]: greater
Mean exposure in subjects with moderate hepatic impairment [1]: increases
Mean AUCinf ([1]; healthy subjects, single dose 450 mg): 4660 ng·h/mL
Tolerability ([1]; healthy subjects, single dose up to 450 mg): tolerability was shown
Dose proportionality of exposure ([1]; healthy volunteers, single doses 3–300 mg): dose‐proportional exposure
Increase of AUCinf by food intake ([1]; healthy volunteers): 27% and 36% and 27–36%
Mean terminal half-life (t1/2) ([1]; healthy volunteers): 2.8 to 12.9 h
Time to maximum observed concentration (Tmax) ([1]; healthy volunteers): 1.0 to 1.8 h
Urinary excretion of peficitinib, share of the oral dose ([1]; healthy volunteers): 9–15%
Exposure in subjects with versus without renal impairment ([1]; single, oral 150 mg dose): comparable
ALAG, absorption lag time (estimate) ([2]; RA patient model): 0.132 h
D, duration of zero-order absorption (estimate) ([2]; RA patient model): 1.37 h
Ka, first-order absorption rate constant (estimate) ([2]; RA patient model): 5.83 L/h
Vc, apparent distribution volume of the central compartment (estimate) ([2]; RA patient model): 280 L
Vp, apparent distribution volume of the peripheral compartment (estimate) ([2]; RA patient model): 122 L
CL, apparent total systemic clearance (estimate) ([2]; RA patient model, population estimate, oral): 91.7 L/h
ALAG, bootstrap median [2, 4]: 0.132 h
D, bootstrap median [2, 4]: 1.36 h
Ka, bootstrap median [2, 4]: 5.82 L/h
Q, bootstrap median [2, 4]: 10.2 L/h
Vc, bootstrap median [2, 4]: 279 L
Vp, bootstrap median [2, 4]: 122 L
Covariate eGFR on CL (exponent of power function, estimate) ([2]; RA patient model, eGFR centred at 91.5 mL/min/1.73m^2): 0.213
Covariate LYM (lymphocyte count) on CL (exponent of power function, estimate) ([2]; RA patient model, lymphocyte count centred at 1550 10^6/L): −0.104
Interindividual variability of CL [2, 5]: 25.7%
Interindividual variability of Vc [2, 5]: 39.2%
clearance ([2]; human, plasma, oral): 1530 mL/min
Model predicted mean change in CL from population mean CL ([2]; patients with observed maximum eGFR of 188 mL/min/1.73m^2): 16.7%
Model predicted mean change in CL from population mean CL ([2]; patients with observed maximum lymphocyte count of 4600 10^6/L): −10.7%
Model predicted mean change in CL from population mean CL ([2]; patients with observed minimum eGFR of 36.4 mL/min/1.73m^2): −17.8%
Model predicted mean change in CL from population mean CL ([2]; patients with observed minimum lymphocyte count of 500 10^6/L): 12.3%
clearance [3]: 1390 mL/min
